Experimental data published in ChEMBL document CHEMBL1123010, “Nucleosides. 133. Synthesis of 5-alkenyl-1-(2-deoxy-2-fluoro-beta-D-arabinofuranosyl)cytosines and related pyrimidine nucleosides as potential antiviral agents” (J Med Chem, 1985).

Legend:
[1] = tested on: Human alphaherpesvirus 2 (HSV-2); assay: Ratio of ID50/ID90 in HSV-2 infected cells; assay type: ADME, organism-based; conditions: human alphaherpesvirus 2, HSV-2 infected cells; read-out: Therapeutic index
How it was run: (§1)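 Ratio of two measurements. ID50 came from 3-day growth of rapidly dividing Vero cells, by linear regression. ED90 came from plaque reduction in confluent Vero cells infected with HSV-1 strain F or HSV-2 strain G (about 100 plaques/well). After 1 h adsorption, compounds were added at ≥5 concentrations in medium with 0.1% human globulin. Plaques grew 48 h, then were formalin-fixed, crystal-violet-stained and counted; regression was against log concentration.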

[2] = tested on: P815; assay: In vitro inhibitory activity against P815/ara-C cell line; assay type: functional; conditions: Mus musculus, read-out: ID50 (the source's name)
How it was run: (§2)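 Mouse leukemia cells (L1210/0, P815/0, P815/Ara-C) at 4×10^4 cells/mL in McCoy's 5A with 15% fetal calf serum, nucleoside added as 20-fold concentrate; 96 h at 37 °C in 5% CO2. Cells Coulter-counted, percent growth inhibition and 50% growth-inhibiting concentration calculated.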

[3] = tested on: Human alphaherpesvirus 2; assay: Antiviral activity against herpes simplex type-2 expressed as ED50; assay type: functional; conditions: read-out: ED50 (the source's name)
How it was run: (§3)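 Plaque reduction in confluent mycoplasma-free Vero cells infected with HSV-1 strain F or HSV-2 strain G (about 100 plaques/well), rocked 1 h, inoculum removed, PBS (pH 7.2) wash. Five or more drug concentrations in maintenance medium with 0.1% pooled human globulin, in replicate.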

[4] = tested on: P815; assay: In vitro inhibitory activity against P815/0 cell line; assay type: functional; conditions: Mus musculus, read-out: ID50 (the source's name); how it was run: as §2
[5] = tested on: Human alphaherpesvirus 1; assay: Antiviral activity against herpes simplex type-1 expressed as ED50; assay type: functional; conditions: read-out: ED50 (the source's name); how it was run: as §3
[6] = tested on: L1210; assay: In vitro inhibitory activity against L1212/0 cell line; assay type: functional; conditions: Mus musculus, read-out: ID50 (the source's name); how it was run: as §2
[7] = target: T1, Thymidine kinase (Human herpesvirus 2) (UniProt Q6L709); assay: Effect on thymidine kinase in the herpes simplex type-2 infected cells; assay type: functional; set-up: concentration or dose not given beside the values
T1 sequence (whole entry): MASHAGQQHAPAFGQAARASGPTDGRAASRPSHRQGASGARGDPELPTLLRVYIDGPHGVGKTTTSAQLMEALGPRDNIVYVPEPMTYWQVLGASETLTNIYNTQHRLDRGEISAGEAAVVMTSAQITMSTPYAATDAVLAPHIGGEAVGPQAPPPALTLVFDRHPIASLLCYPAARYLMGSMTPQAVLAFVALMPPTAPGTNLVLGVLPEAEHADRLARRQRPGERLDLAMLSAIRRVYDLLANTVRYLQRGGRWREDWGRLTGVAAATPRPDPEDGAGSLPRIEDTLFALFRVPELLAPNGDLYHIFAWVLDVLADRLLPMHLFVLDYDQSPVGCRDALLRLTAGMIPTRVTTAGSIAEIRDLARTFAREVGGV

[8] = tested on: Human alphaherpesvirus 1 (HSV-1); assay: Ratio of ID50/ID90 in HSV-1 infected cells; assay type: ADME, organism-based; conditions: human alphaherpesvirus 1, HSV-1 infected cells; read-out: Therapeutic index; how it was run: as §1
[9] = tested on: Human alphaherpesvirus 1; assay: Antiviral activity against herpes simplex type-1 expressed as ED90; assay type: functional; how it was run: as §3
[10] = tested on: Vero; assay: Cytotoxic activity against vero cells was evaluated.; assay type: functional; conditions: Chlorocebus sabaeus, read-out: ID50 (the source's name)
How it was run: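 Drug toxicity measured in rapidly dividing Vero cells over 3 days; 50% inhibitory dose (ID50) derived by linear regression analysis.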

[11] = tested on: Human alphaherpesvirus 2; assay: Antiviral activity against herpes simplex type-2 expressed as ED90; assay type: functional; how it was run: as §3
[12] = tested on: Human alphaherpesvirus 1; assay: Effect of compound on thymidine kinase in the herpes simplex type-2 infected cells; assay type: functional, Human alphaherpesvirus 2
[13] = (§4) Ratio of ID50/ID90 in HSV-2; assay type: functional
[14] = (§5) Ratio of ID50/ID90 in HSV-1; assay type: functional
[15] = tested on: Human alphaherpesvirus 1 (HSV-1); assay: Ratio of ID50/ID90 in HSV-1 in fected cells; assay type: ADME, organism-based; conditions: human alphaherpesvirus 1, HSV-1 infected cells; read-out: Therapeutic index; how it was run: as §1
[16] = tested on: Human alphaherpesvirus 2 (HSV-2); assay: as §4; assay type: ADME, organism-based; conditions: human alphaherpesvirus 2, in vivo; how it was run: as §1
[17] = tested on: Human alphaherpesvirus 1 (HSV-1); assay: as §5; assay type: ADME, organism-based; conditions: human alphaherpesvirus 1, in vivo; how it was run: as §1

| SMILES | selectivity ratio [1] | IC50 [2] | EC50 [3] | IC50 [4] | EC50 [5] | IC50 [6] | Control [7] | selectivity ratio [8] | ED90 [9] | IC50 [10] | ED90 [11] | Control [12] | Therapeutic index [13] | Therapeutic index [14] | selectivity ratio [15] | selectivity ratio [16] | selectivity ratio [17] |
| --- | --- | --- | --- | --- | --- | --- | --- | --- | --- | --- | --- | --- | --- | --- | --- | --- | --- |
| C=Cc1cn([C@@H]2O[C@H](CO)[C@@H](O)[C@@H]2F)c(=O)[nH]c1=O | 19 | 32.8 µM | 0.09 µM | 20.8 µM | 0.009 µM | 29 µM | 109% | 251 | 0.043 µM | 10.8 µM | 0.56 µM | – | – | – | – | – | – |
| Cc1cn([C@@H]2O[C@H](CO)[C@@H](O)[C@@H]2F)c(=O)[nH]c1=O [5-METHYL-2'-FLUOROARAURACIL] | – | 12.4 µM | 0.023 µM | 0.98 µM | 0.01 µM | 2.95 µM | 94.1% | – | 0.042 µM | 2.8 µM | 0.09 µM | – | – | – | – | – | – |
| CCc1cn([C@@H]2O[C@H](CO)[C@@H](O)[C@@H]2F)c(=O)nc1N | 29 | – | 0.32 µM | – | 0.035 µM | – | 101% | 251 | 0.57 µM | 143 µM | 4.9 µM | – | – | – | – | – | – |
| O=c1[nH]c(=O)n([C@@H]2O[C@H](CO)[C@@H](O)[C@@H]2F)cc1/C=C/Br | 138 | – | 0.13 µM | – | 0.067 µM | – | 86% | 216 | 0.47 µM | 101 µM | 0.73 µM | – | – | – | – | – | – |
| C[Si](C)(C)C#Cc1cn([C@@H]2O[C@H](CO)[C@@H](O)[C@@H]2F)c(=O)[nH]c1=O | 0.5 | 107 µM | 5.1 µM | 9.8 µM | 5.7 µM | 17.8 µM | 95.8% | 0.4 | 39.5 µM | 17.1 µM | 32.1 µM | – | – | – | – | – | – |
| C#Cc1cn([C@@H]2O[C@H](CO)[C@@H](O)[C@@H]2F)c(=O)[nH]c1=O | 8 | 84.7 µM | 3 µM | 20.4 µM | 1.9 µM | 23.5 µM | 90.8% | 1.3 | 46.6 µM | 62 µM | 7.9 µM | – | – | – | – | – | – |
| CCOC(=O)/C=C/c1cn([C@@H]2O[C@H](CO)[C@@H](O)[C@@H]2F)c(=O)nc1N | – | – | > 100 µM | – | > 100 µM | – | – | – | >100 µM | 126 µM | >100 µM | 107% | – | – | – | – | – |
| C#Cc1cn([C@@H]2O[C@H](CO)[C@@H](O)[C@@H]2F)c(=O)nc1N | 5 | > 300 µM | 0.64 µM | 52.1 µM | 2.1 µM | 10.1 µM | 86.3% | 4 | 7.5 µM | 30 µM | 6 µM | – | – | – | – | – | – |
| Nc1nc(=O)n([C@@H]2O[C@H](CO)[C@@H](O)[C@@H]2F)cc1/C=C/Br | – | – | 0.037 µM | – | 0.068 µM | – | 104% | – | 0.52 µM | 23 µM | 4.5 µM | – | 5 | 44 | – | – | – |
| O=c1[nH]c(=O)n([C@@H]2O[C@H](CO)[C@@H](O)[C@@H]2F)cc1/C=C/Cl | 29 | – | 0.52 µM | – | 0.059 µM | – | 106% | 227 | 0.7 µM | 159 µM | 5.5 µM | – | – | – | – | – | – |
| O=c1[nH]c(=O)n([C@H]2C[C@H](O)[C@@H](CO)O2)cc1/C=C/Br [BRIVUDINE] | 11 | – | 0.23 µM | – | 0.019 µM | – | 110% | 3080 | 0.062 µM | 191 µM | 17 µM | – | – | – | – | – | – |
| O=c1[nH]c(=O)n([C@@H]2O[C@H](CO)[C@@H](O)[C@@H]2F)cc1/C=C/I | 67 | – | 0.15 µM | – | 0.037 µM | – | 96.2% | 509 | 0.11 µM | 56 µM | 0.84 µM | – | – | – | – | – | – |
| Cc1cn([C@@H]2O[C@H](CO)[C@@H](O)[C@@H]2F)c(=O)nc1N | 15 | – | 0.026 µM | – | 0.006 µM | – | 110% | – | 0.048 µM | 1.5 µM | 0.1 µM | – | – | – | 31 | – | – |
| C=Cc1cn([C@@H]2O[C@H](CO)[C@@H](O)[C@@H]2F)c(=O)nc1N | 70 | > 300 µM | 0.062 µM | 23.8 µM | 0.025 µM | 10.7 µM | 111% | 103 | 0.4 µM | 41 µM | 0.59 µM | – | – | – | – | – | – |
| Nc1nc(=O)n([C@@H]2O[C@H](CO)[C@@H](O)[C@@H]2F)cc1/C=C/I | – | – | 0.027 µM | – | 0.088 µM | – | 101% | – | 0.74 µM | > 200 µM | 2.3 µM | – | – | – | – | > 87 | > 270 |
| Nc1nc(=O)n([C@@H]2O[C@H](CO)[C@@H](O)[C@@H]2F)cc1/C=C/C(=O)[O-].[Na+] | – | – | > 100 µM | – | > 100 µM | – | 111% | – | >100 µM | > 200 µM | >100 µM | – | – | – | – | – | – |
